As usually defined, the EC50 is the concentration at which the effect is half-maximal.

The structures appear in SMILES notation. Where two headings read alike, the source gives them in different places.

We go through 14 molecules from publication PMC2740628 (Colloids and surfaces. B, Biointerfaces, 2009).

One data set has as its system B16 melanoma cell line. To be noted: 48 h exposure; cited from earlier work.
A further data set has as its system human erythrocytes. The settings on record: cited from earlier work.
The subject of data set [1] is B16F10 mouse melanoma cell line. Put plainly: MTT-based cytotoxicity test. The class given is cell-based. To be noted: for EC50: read-out: Cytotoxicity EC50, B16F10, 24 h exposure, MTT, range 1 μM to 250 μM; for Cytotoxicity (in words): B16F10, 24 h, 1 μM to 250 μM. An outline of the steps: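 B16F10 cells were grown in D-MEM with 10% FCS, antibiotics and glutamine at 37 °C, 5% CO2. Cells were seeded at 2.5–3.0 × 10^4/mL and grown for 16–24 h. Compounds were added from DMSO/PBS (DMSO below 1% final) at 1–250 μM for 24 h, with octylthioglucoside as positive control. MTT was applied for 3 h, formazan was dissolved with SDS (pH 5.5) and read at 540 nm the next day. EC50 came from dose-response curves, run in triplicate.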

Data set [2] deals with Rabbit red blood cells. The data set is described as follows: Haemolytic activity test. To be noted: for EC50: 2 h, 37 °C; for Haemolytic activity (in words): 7 μM to 3.3 mM. The class given is cell-based. In short, it runs like this:
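Rabbit erythrocytes (2% in PBS) were tested in PBS alone or in PBS with 20% fetal bovine serum. Compounds were dissolved in DMSO, then PBS (DMSO at most 5% final) and tested from 7 μM to 3.3 mM. After 2 h at 37 °C, cells were pelleted at 700g for 10 min. Released haemoglobin was read at 540 nm. The value reported is the lowest concentration giving 50% haemolysis.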

The nature of data set [3]: DPH steady-state fluorescence anisotropy, membrane partitioning. The class given is physicochemical. To be noted: for Membrane partition coefficient K (DPPC bilayers / aqueous phase): calculated with equation 2 from the depression of Tm, surfactant 0-20 μM; for Effect on phase transition temperature Tm of DPPC (in words): surfactant 0 to 20 μM, DPH-labelled DPPC vesicles. In short, it runs like this: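 DPPC large unilamellar vesicles were made with DPH at a lipid:DPH molar ratio of 500:1 and surfactant at 0–20 μM, mixed in chloroform and dried. They were hydrated in water above 50 °C for 1 h and extruded 15 times at 50 °C. Anisotropy was read at λex 350/λem 452 nm while cooling from 50 °C to 20 °C at 0.2 °C/min. Tm was taken from anisotropy-temperature plots and K from the Tm shift (ΔHm 31.38 kJ·mol-1). Run in triplicate.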

For data set [4], the system named is Rabbit red blood cells. To be noted: at 3.3 mM (highest concentration), data reported previously ref 15; cited from earlier work.
The next data set has as its system B16F10 cells. To be noted: cited from earlier work.
Where [5] appears, read: read-out: Haemolytic activity EC50 20 % serum, rabbit red blood cells, PBS containing 20% fetal bovine serum.
[6] abbreviates: read-out: Haemolytic activity EC50 without serum, rabbit red blood cells 2% in PBS, without serum.
The mark [7] stands for this setting: at 3.3 mM (highest concentration), without serum.

In the case of `OC[C@H]1O[C@@H](OCCC(F)(F)C(F)(F)C(F)(F)C(F)(F)C(F)(F)C(F)(F)C(F)(F)C(F)(F)C(F)(F)C(F)(F)F)[C@H](O)[C@@H](O)[C@@H]1O` [3,3,4,4,5,5,6,6,7,7,8,8,9,9,10,10,11,11,12,12,12-heneicosafluoro-dodecyl-β-D-glucopyranoside], the “Toxicity at 50 μM (in words)” value in the data set on B16 melanoma cell line is “nontoxic”.
For `CCCCCCCCCCCCO[C@@H]1O[C@H](CO)[C@@H](O[C@H]2O[C@H](CO)[C@@H](O)[C@H](O)[C@H]2O)[C@H](O)[C@H]1O` [C12 maltopyranoside], in the data set with human erythrocytes, the “Lowest concentration causing lysis of human erythrocytes” value was 58 µM.
Turning to `CCCCCCCCS[C@@H]1O[C@H](CO)[C@@H](O)[C@H](O)[C@H]1O` [OTG, Octylthioglucoside, reference compound], the EC50 in data set [1] was above 250 µM; in the data set with Rabbit red blood cells [2] (setting [5]) it was 3000 µM; in the data set with Rabbit red blood cells [2] (setting [6]), 500 µM.
Turning to `OCC1OC(OCCC(F)(F)C(F)(F)C(F)(F)C(F)(F)C(F)(F)C(F)(F)C(F)(F)C(F)(F)C(F)(F)C(F)(F)F)C(O)C(O)C1O` [corresponding β-D-galactopyranoside], the “Toxicity at 50 μM (in words)” value in the data set with B16 melanoma cell line is reported as “displayed some toxicity”.
In the case of `CCCCCCCCCCCCCCO[C@H]1O[C@H](CO)[C@@H](O)[C@H](O)[C@H]1O` [α-13b], the figures for the EC50 (in data set [1]; in the data set with Rabbit red blood cells [2] (setting [5]); in the data set on Rabbit red blood cells [2] (setting [6])) were 53 µM, above 3300 µM and 2500 µM, respectively. In the data set on Rabbit red blood cells [2] (at 3.3 mM (highest concentration), 20 % serum), the “Haemolysis, percentage in parentheses after >3.3 mM, 20 % serum” value is given as 30%.
For the molecule `CCCCCCCCCCCCCCCCO[C@H]1O[C@H](CO)[C@@H](O)[C@H](O)[C@H]1O` [α-13d], the figures for the EC50 (in data set [1]; in the data set on Rabbit red blood cells [2] (setting [5]); in the data set with Rabbit red blood cells [2] (setting [6])) were 70 µM, above 3300 µM and above 3300 µM, respectively. In addition, the “Haemolysis, percentage in parentheses after >3.3 mM, without serum” value (“Haemolysis, percentage … without serum” below) in the data set with Rabbit red blood cells [2] (setting [7]) was found to be 20%.
`CCCCCCCCCCCCCCCCCO[C@H]1O[C@H](CO)[C@@H](O)[C@H](O)[C@H]1O` [α-13e]: the EC50 in data set [1] is 37 µM; with Rabbit red blood cells [2] (setting [5]) it was above 3300 µM; with Rabbit red blood cells [2] (setting [6]), above 3300 µM. The “Haemolysis, percentage … without serum” value in the data set on Rabbit red blood cells [2] (setting [7]) came to 25%.
As to `CCCCCCCCCCCCCCCCCCCO[C@H]1O[C@H](CO)[C@@H](O)[C@H](O)[C@H]1O` [α-13g, nonadecyl α-D-glucopyranoside], in data set [1], the “Cytotoxicity (in words)” value is listed as “did not show a cytotoxic effect”. Besides, the values for the EC50 (in data set [1]; in the data set with Rabbit red blood cells [2] (setting [5]); with Rabbit red blood cells [2] (setting [6])) were above 250 µM, above 3300 µM and above 3300 µM, respectively. For the same molecule, in the data set with Rabbit red blood cells [2] (rabbit red blood cells), the “Haemolytic activity (in words)” value was “not haemolytic”.
Consider `CCCCCCCO[C@@H]1O[C@H](CO)[C@@H](O)[C@H](O)[C@H]1O` [β-13a, Heptyl-β-D-glucopyranoside], for which the “Membrane partition coefficient K (DPPC bilayers / aqueous phase)” value in data set [3] was 4.61×10^4. Moreover, the “Effect on phase transition temperature Tm of DPPC (in words)” value (from here on “Effect”) in data set [3] is recorded as “decreased the phase transition temperature of DPPC only slightly”. Moreover, the “Cytotoxicity (in words)” value in data set [1] is “insignificant”. The EC50 in data set [1] was above 250 µM; in the data set with Rabbit red blood cells [2] (setting [5]), above 3300 µM; in the data set on Rabbit red blood cells [2] (setting [6]), above 3300 µM. In the data set on Rabbit red blood cells [2] (rabbit red blood cells), the “Haemolytic activity (in words)” value is reported as “essentially nonhaemolytic”.
Regarding `CCCCCCCCCCCCCCCCO[C@@H]1O[C@H](CO)[C@@H](O)[C@H](O)[C@H]1O` [β-13d, hexadecyl β-D-glucopyranoside], in data set [3], the “Membrane partition coefficient K (DPPC bilayers / aqueous phase)” value was 2.78×10^5 and the “Effect” value was “decreased linearly over the entire concentration range investigated”.
`CCCCCCCCCCCCCCCCCO[C@@H]1O[C@H](CO)[C@@H](O)[C@H](O)[C@H]1O` [β-13e]: the “Haemolysis, percentage in parentheses after >3.3 mM, 20 % serum” value in the data set with Rabbit red blood cells [4] is reported as 5%. For the same molecule, the “Apoptosis (in words)” value with B16F10 cells is listed as “induced apoptosis”.
Turning to `CCCCCCCO[C@@H]1O[C@H](CO)[C@H](O)[C@H](O)[C@H]1O` [β-15a], the results for the EC50 (in data set [1]; in the data set with Rabbit red blood cells [2] (setting [5]); in the data set with Rabbit red blood cells [2] (setting [6])) were above 250 µM, above 3300 µM and above 3300 µM, respectively.
As to `CCCCCCCCCCCCCCCCO[C@@H]1O[C@H](CO)[C@H](O)[C@H](O)[C@H]1O` [β-15b, hexadecyl β-D-galactopyranoside], the “Membrane partition coefficient K (DPPC bilayers / aqueous phase)” value in data set [3] is reported as 5.15×10^5. The “Effect” value in data set [3] is “linear decrease in Tm up to a surfactant concentration of 7 μM and an approximately constant Tm at concentrations ≥ 10 μM”. In addition, the EC50 in data set [1] is above 250 µM; with Rabbit red blood cells [2] (setting [5]) it was above 3300 µM; with Rabbit red blood cells [2] (setting [6]), above 3300 µM. Also, the “Haemolysis, percentage … without serum” value in the data set on Rabbit red blood cells [2] (setting [7]) was found to be 40%.
For `CCCCCCCCCCCCCCCCO[C@@H]1O[C@H](CO)[C@@H](O[C@H]2O[C@H](CO)[C@@H](O)[C@H](O)[C@H]2O)[C@H](O)[C@H]1O` [β-17b], the EC50 in data set [1] was 67 µM; with Rabbit red blood cells [2] (setting [5]), 150 µM; in the data set on Rabbit red blood cells [2] (setting [6]), 30 µM. Further, the “Haemolytic activity (in words)” value in the data set on Rabbit red blood cells [2] (rabbit red blood cells) is given as “most haemolytic compound under investigation”.
